Measurements published in ChEMBL document CHEMBL3102854, “Design, synthesis and in vitro cytotoxicity evaluation of 5-(2-carboxyethenyl)isatin derivatives as anticancer agents” (Bioorg Med Chem Lett, 2014).

Legend:
[1] = test system: HepG2; experiment: Cytotoxicity against human HepG2 cells after 48 hrs by MTT assay; format: functional, cell-based; conditions: HepG2, 48 h
In short: (§1)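 Cells seeded at 5 × 10⁴ cells/mL and allowed to settle 2 h (K562) or overnight (HepG2, HT-29). Compound in DMSO added, then 48 h further culture. Viability read by MTT with a microplate reader, normalized to DMSO-treated controls set as 100%. IC₅₀ obtained by nonlinear regression; each compound measured three times.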

[2] = test system: K562; experiment: Cytotoxicity against human K562 cells after 48 hrs by MTT assay; format: functional, cell-based; conditions: K562, 48 h; in short: as §1
[3] = test system: HT-29; experiment: Cytotoxicity against human HT-29 cells after 48 hrs by MTT assay; format: functional, cell-based; conditions: HT-29, 48 h; in short: as §1
[4] = test system: K562; experiment: Induction of apoptosis in human K562 cells at 30 nM after 12 hrs using annexin V-FITC and propidium iodide staining by flow cytometric analysis relative to control; format: functional
In short: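 K562 cells cultured without or with 30 nM compound for 12 h. 1 × 10⁶ cells resuspended in binding buffer containing annexin V-FITC and propidium iodide and incubated 15 min. Further binding buffer added, then cells analysed by flow cytometry for phosphatidylserine exposure.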

SMILES | IC50 [1] [nM] | IC50 [2] [nM] | IC50 [3] [nM] | Activity [4] [%]
O=C1Nc2ccc(Br)cc2C1=O | > 10000 | > 10000 | > 10000 | 
Cc1ccc2c(c1)C(=O)C(=O)N2 | > 10000 | > 10000 | > 10000 | 
CCCCc1ccc2c(c1)C(=O)C(=O)N2 | > 10000 | > 10000 | > 10000 | 
COC(=O)/C=C/c1ccc2c(c1)C(=O)C(=O)N2 | 370 | 220 | 270 | 
COC(=O)/C=C/c1ccc2c(c1)C(=O)C(=O)N2C | 530 | 340 | 300 | 
CCN1C(=O)C(=O)c2cc(/C=C/C(=O)OC)ccc21 | 400 | 170 | 210 | 
COC(=O)/C=C/c1ccc2c(c1)C(=O)C(=O)N2Cc1ccccc1 | 40 | 40 | 70 | 
COC(=O)/C=C/c1ccc2c(c1)C(=O)C(=O)N2Cc1ccc(F)cc1 | 40 | 30 | 60 | 
COC(=O)/C=C/c1ccc2c(c1)C(=O)C(=O)N2Cc1ccc(C#N)cc1 | 50 | 30 | 50 | 
COC(=O)/C=C/c1ccc2c(c1)C(=O)C(=O)N2Cc1ccc(C(F)(F)F)cc1 | 70 | 40 | 40 | 
COC(=O)/C=C/c1ccc2c(c1)C(=O)C(=O)N2Cc1ccc(C)cc1 | 40 | 40 | 30 | 
COC(=O)/C=C/c1ccc2c(c1)C(=O)C(=O)N2Cc1ccc(OC)cc1 | 30 | 3 | 30 | 37.2
COC(=O)/C=C/c1ccc2c(c1)C(=O)C(=O)N2Cc1ccc(Cl)cc1 | 40 | 30 | 60 | 
COC(=O)/C=C/c1ccc2c(c1)C(=O)C(=O)N2Cc1ccc(Cl)c(Cl)c1 | 160 | 60 | 210 | 
COC(=O)/C=C/c1ccc2c(c1)C(=O)C(=O)N2Cc1ccc(Br)cc1 | 40 | 6 | 30 | 32.2
COC(=O)/C=C/c1ccc2c(c1)C(=O)C(=O)N2Cc1cccc(Br)c1 | 170 | 30 | 240 | 
COC(=O)/C=C/c1ccc2c(c1)C(=O)C(=O)N2Cc1ccccc1Br | 260 | 70 | 240 | 
COC(=O)/C=C/c1ccc2c(c1)C(=O)C(=O)N2Cc1ccc2ccccc2c1 | 90 | 40 | 100 | 
COC(=O)/C=C/c1ccc2c(c1)C(=O)C(=O)N2CCOc1ccccc1 | 210 | 60 | 200 | 
COC(=O)/C=C/c1ccc2c(c1)C(=O)C(=O)N2Cc1cc(C)cc(C)c1 | 150 | 40 | 70 | 
COC(=O)/C=C/c1cccc2c1C(=O)C(=O)N2Cc1ccc(OC)cc1 | 5490 | 350 | 3120 | 
COC(=O)/C=C/c1ccc2c(c1)N(Cc1ccc(OC)cc1)C(=O)C2=O | > 10000 | 4860 | > 10000 | 
COC(=O)/C=C/c1cccc2c1N(Cc1ccc(OC)cc1)C(=O)C2=O | > 10000 | 4130 | > 10000 | 
CCOC(=O)/C=C/c1ccc2c(c1)C(=O)C(=O)N2Cc1ccc(OC)cc1 | 90 | 10 | 60 | 
CCOC(=O)/C=C/c1ccc2c(c1)C(=O)C(=O)N2Cc1ccc(Br)cc1 | 290 | 30 | 50 | 
CCCCOC(=O)/C=C/c1ccc2c(c1)C(=O)C(=O)N2Cc1ccc(OC)cc1 | 630 | 40 | 420 | 

SMILES | IC50 [1] [nM] | IC50 [2] [nM] | IC50 [3] [nM] | Activity [4] [%]
CCCCOC(=O)/C=C/c1ccc2c(c1)C(=O)C(=O)N2Cc1ccc(Br)cc1 | 650 | 150 | 600 | 
COc1ccc(CN2C(=O)C(=O)c3cc(/C=C/C(=O)OC(C)(C)C)ccc32)cc1 | 620 | 50 | 480 | 
CC(C)(C)OC(=O)/C=C/c1ccc2c(c1)C(=O)C(=O)N2Cc1ccc(Br)cc1 | 2050 | 290 | 730 | 
COc1ccc(CN2C(=O)C(=O)c3cc(/C=C/C(=O)OCCO)ccc32)cc1 | 860 | 40 | 550 | 
O=C(/C=C/c1ccc2c(c1)C(=O)C(=O)N2Cc1ccc(Br)cc1)OCCO | 3660 | 50 | 680 | 
COc1ccc(CN2C(=O)C(=O)c3cc(/C=C/C(=O)O)ccc32)cc1 | > 10000 | > 10000 | > 10000 | 
COc1ccc(CN2C(=O)C(=O)c3cc(/C=C/C(N)=O)ccc32)cc1 | 890 | 200 | 560 | 
NC(=O)/C=C/c1ccc2c(c1)C(=O)C(=O)N2Cc1ccc(Br)cc1 | > 10000 | 300 | 550 | 
COc1ccc(CN2C(=O)C(=O)c3cc(/C=C/C(=O)N4CCOCC4)ccc32)cc1 | 7380 | 720 | 4240 | 
O=C1C(=O)N(Cc2ccc(Br)cc2)c2ccc(/C=C/C(=O)N3CCOCC3)cc21 | 7790 | 1380 | 4590 | 
COc1ccc(CN2C(=O)C(=O)c3cc(/C=C/C(=O)N4CCCC4)ccc32)cc1 | 7810 | 460 | 5230 | 
O=C1C(=O)N(Cc2ccc(Br)cc2)c2ccc(/C=C/C(=O)N3CCCC3)cc21 | 6300 | 1710 | 4420 | 
COC(=O)/C=C/c1ccc2c(c1)C(O)C(=O)N2Cc1ccc(OC)cc1 (stereo not given) | 380 | 30 | 320 | 
COC(=O)/C=C/c1ccc2c(c1)C(O)C(=O)N2Cc1ccc(Br)cc1 (stereo not given) | 670 | 260 | 660 | 
COC(=O)/C=C/c1ccc2c(c1)/C(=N/O)C(=O)N2Cc1ccc(OC)cc1 | 3560 | 2110 | 4940 | 
COC(=O)/C=C/c1ccc2c(c1)/C(=N/O)C(=O)N2Cc1ccc(Br)cc1 | 9960 | 2920 | 3640 | 
COC(=O)/C=C/c1ccc2c(c1)CC(=O)N2Cc1ccc(OC)cc1 | 9170 | 990 | 3720 | 
COC(=O)/C=C/c1ccc2c(c1)CC(=O)N2Cc1ccc(Br)cc1 | > 10000 | 3160 | > 10000 | 
COC(=O)/C=C/c1ccc2c(c1)C1(OCCO1)C(=O)N2Cc1ccc(OC)cc1 | > 10000 | 4890 | > 10000 | 
COC(=O)/C=C/c1ccc2c(c1)C1(OCCO1)C(=O)N2Cc1ccc(Br)cc1 | 7470 | 2630 | 5110 | 
O=C1Nc2ccc(Cl)cc2C1=O | > 10000 | > 10000 | > 10000 | 
O=C1Nc2ccc(F)cc2C1=O [5-FLUOROISATIN] | > 10000 | > 10000 | > 10000 | 
COc1ccc2c(c1)C(=O)C(=O)N2 [5-METHOXYISATIN] | > 10000 | > 10000 | > 10000 | 
CC[C@@]1(O)C(=O)OCc2c1cc1n(c2=O)Cc2cc3ccccc3nc2-1 [CAMPTOTHECIN] | 50 | 40 | 60 | 
O=C1Nc2ccccc2C1=O [ISATIN] | > 10000 | > 10000 | > 10000 | 
